In brackets after ≈: the same amount, converted by molar mass.
What was measured:
[1] = test system: Enterococcus faecalis; assay: Antibacterial activity against Enterococcus faecalis ATCC 29212 after 16 hrs by broth microdilution method; type: functional; settings: ATCC 29212, 16 h
[2] = test system: Staphylococcus aureus; assay: Antibacterial activity against Staphylococcus aureus ATCC 25923 after 16 hrs by broth microdilution method; type: functional; settings: ATCC 25923, 16 h
[3] = test system: Escherichia coli; assay: Antibacterial activity against Escherichia coli ATCC 29425 after 16 hrs by broth microdilution method; type: functional; settings: ATCC 29425, 16 h
[4] = test system: Enterococcus faecium; assay: Antibacterial activity against vancomycin-resistant Enterococcus faecium after 16 hrs by broth microdilution method; type: functional
In short: (§1)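 Clinical isolates, including strains resistant to common antimicrobials, tested by the standard broth dilution method. The read-out is the minimum inhibitory concentration in μg/mL. Each value is representative of three independent determinations.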

[5] = test system: Escherichia coli; assay: Antibacterial activity against Escherichia coli clinical isolate after 16 hrs by 2-fold microdilution method; type: functional
[6] = test system: HEK293; assay: Cytotoxicity against human HEK293 cells after 48 hrs by MTT assay; type: cell-based; settings: HEK293, 48 h
In short: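 Standard MTT assay in Human Embryonic Kidney 293 cells, with 64 μg/mL as the top concentration tested. IC50 came from three independent experiments.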

[7] = test system: Enterococcus faecalis; assay: Antibacterial activity against vancomycin-susceptible Enterococcus faecalis after 16 hrs by broth microdilution method; type: functional
[8] = test system: Staphylococcus aureus; assay: Antibacterial activity against methicillin-resistant Staphylococcus aureus after 16 hrs by broth microdilution method; type: functional; in short: as §1
[9] = test system: Enterococcus faecalis; assay: Antibacterial activity against vancomycin-resistant Enterococcus faecalis after 16 hrs by broth microdilution method; type: functional; in short: as §1
[10] = test system: Enterococcus faecium; assay: Antibacterial activity against vancomycin-susceptible Enterococcus faecium after 16 hrs by broth microdilution method; type: functional; in short: as §1
[11] = test system: Streptococcus pneumoniae; assay: Antibacterial activity against penicillin-susceptible Streptococcus pneumoniae after 16 hrs by broth microdilution method; type: functional
[12] = test system: Streptococcus pneumoniae; assay: Antibacterial activity against penicillin-resistant Streptococcus pneumoniae after 16 hrs by broth microdilution method; type: functional; in short: as §1
[13] = test system: Staphylococcus aureus; assay: Antibacterial activity against methicillin-susceptible Staphylococcus aureus after 16 hrs by broth microdilution method; type: functional; in short: as §1
[14] = Cytotoxicity against human HEK293 cells at 64 ug/ml after 48 hrs by MTT assay; type: cell-based; settings: read-out: INH
In short: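 HEK293 cells were exposed to compound at 64 μg/mL and assessed by standard MTT. Inhibitory rate was recorded across three independent experiments.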

[15] = target: Albumin (Bos taurus, UniProt P02769); assay: Binding affinity to bovine serum albumin BY HPLC analysis; type: ADME; settings: cattle, isolated protein
Sequence of Albumin (P02769 whole entry): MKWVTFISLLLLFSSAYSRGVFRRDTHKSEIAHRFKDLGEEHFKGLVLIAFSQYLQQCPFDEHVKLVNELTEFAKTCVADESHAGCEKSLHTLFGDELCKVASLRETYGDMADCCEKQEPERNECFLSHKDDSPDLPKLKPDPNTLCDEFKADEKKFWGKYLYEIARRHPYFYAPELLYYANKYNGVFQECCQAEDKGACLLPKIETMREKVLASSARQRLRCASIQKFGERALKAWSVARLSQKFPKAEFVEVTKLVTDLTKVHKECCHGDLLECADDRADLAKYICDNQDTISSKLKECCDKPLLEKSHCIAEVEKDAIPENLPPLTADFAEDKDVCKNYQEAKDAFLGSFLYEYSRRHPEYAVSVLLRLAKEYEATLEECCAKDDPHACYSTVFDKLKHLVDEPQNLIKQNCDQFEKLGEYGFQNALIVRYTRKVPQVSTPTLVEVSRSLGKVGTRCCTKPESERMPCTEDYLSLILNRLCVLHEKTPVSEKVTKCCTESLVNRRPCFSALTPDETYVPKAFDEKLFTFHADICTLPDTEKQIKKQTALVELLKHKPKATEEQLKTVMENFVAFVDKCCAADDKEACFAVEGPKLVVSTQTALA
In short: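 Compound was incubated with BSA standard solution and the bound fraction separated by centrifugal ultrafiltration. Free compound was quantified by HPLC. Binding degree = (Cb–Ca)/Cb, where Cb and Ca are the compound concentrations before and after interaction with BSA.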

SMILES	MIC [1] [µg/mL]	MIC [2] [µg/mL]	MIC [3] [µg/mL]	further results
c1ccc(CNCCNc2nc3ccccc3o2)cc1	> 64	> 64	> 64	–
c1ccc(CNCCCNc2nc3ccccc3o2)cc1	> 64	> 64	> 64	–
Clc1ccc(CNCCNc2nc3ccccc3o2)cc1	32 (≈ 106 µM)	8 (≈ 26.5 µM)	> 64	–
Clc1ccc(CNCCCNc2nc3ccccc3o2)cc1	16 (≈ 50.7 µM)	16 (≈ 50.7 µM)	> 64	–
Brc1cccc(CNCCNc2nc3ccccc3o2)c1	64 (≈ 185 µM)	8 (≈ 23.1 µM)	> 64	–
Brc1cccc(CNCCCNc2nc3ccccc3o2)c1	8 (≈ 22.2 µM)	16 (≈ 44.4 µM)	32 (≈ 88.8 µM)	–
Oc1ccc(CNCCNc2nc3ccccc3o2)cc1	32 (≈ 113 µM)	32 (≈ 113 µM)	> 64	–
Oc1ccc(CNCCCNc2nc3ccccc3o2)cc1	32 (≈ 108 µM)	32 (≈ 108 µM)	> 64	–
COc1ccc(CNCCNc2nc3ccccc3o2)cc1	64 (≈ 215 µM)	64 (≈ 215 µM)	> 64	–
COc1ccc(CNCCCNc2nc3ccccc3o2)cc1	32 (≈ 103 µM)	32 (≈ 103 µM)	> 64	–
Clc1ccc(CNCCNc2nc3ccccc3o2)cc1Cl	8 (≈ 23.8 µM)	16 (≈ 47.6 µM)	> 64	–
Clc1ccc(CNCCCNc2nc3ccccc3o2)cc1Cl	2 (≈ 5.71 µM)	16 (≈ 45.7 µM)	32 (≈ 91.4 µM)	–
Clc1ccc(CNCCNc2nc3ccccc3o2)c(Cl)c1	8 (≈ 23.8 µM)	8 (≈ 23.8 µM)	> 64	–
Clc1ccc(CNCCCNc2nc3ccccc3o2)c(Cl)c1	4 (≈ 11.4 µM)	8 (≈ 22.8 µM)	> 64	–
COc1ccc2nc(NCCCNCc3ccc(Cl)c(Cl)c3)oc2c1	16 (≈ 42.1 µM)	8 (≈ 21 µM)	32 (≈ 84.1 µM)	–
Clc1ccc2nc(NCCCNCc3ccc(Cl)c(Cl)c3)oc2c1	4 (≈ 10.4 µM)	2 (≈ 5.2 µM)	32 (≈ 83.2 µM)	–
Clc1ccc2oc(NCCCNCc3ccc(Cl)c(Cl)c3)nc2c1	4 (≈ 10.4 µM)	2 (≈ 5.2 µM)	32 (≈ 83.2 µM)	–
Fc1ccc2nc(NCCCNCc3ccc(Cl)c(Cl)c3)oc2c1	4 (≈ 10.9 µM)	1 (≈ 2.72 µM)	32 (≈ 86.9 µM)	–
Fc1ccc2oc(NCCCNCc3ccc(Cl)c(Cl)c3)nc2c1	4 (≈ 10.9 µM)	1 (≈ 2.72 µM)	32 (≈ 86.9 µM)	–
Fc1cc2nc(NCCCNCc3ccc(Cl)c(Cl)c3)oc2cc1F	2 (≈ 5.18 µM)	1 (≈ 2.59 µM)	32 (≈ 82.9 µM)	–
Cl.O=c1cc(NCCCNCc2ccc(Cl)c(Cl)c2)[nH]c2ccccc12	0.5	4	> 64	MIC [4]: 1 µg/mL; MIC [5]: > 64 µg/mL; IC50 [6]: > 64 µg/mL; MIC [7]: 1 µg/mL; MIC [8]: 2 µg/mL; MIC [9]: 2 µg/mL; MIC [10]: 1 µg/mL; MIC [11]: 4 µg/mL; MIC [12]: 8 µg/mL; MIC [13]: 2 µg/mL; cytotoxicity at 48 h, 64 ug/ml [14]: 15%
c1ccc(CNCCNc2nc3ccccc3s2)cc1	> 64	> 64	> 64	–

SMILES	MIC [1] [µg/mL]	MIC [2] [µg/mL]	MIC [3] [µg/mL]	further results
c1ccc(CNCCCNc2nc3ccccc3s2)cc1	> 64	> 64	> 64	–
Clc1ccc(CNCCNc2nc3ccccc3s2)cc1	32 (≈ 101 µM)	8 (≈ 25.2 µM)	> 64	–
Clc1ccc(CNCCCNc2nc3ccccc3s2)cc1	8 (≈ 24.1 µM)	16 (≈ 48.2 µM)	> 64	–
Brc1cccc(CNCCNc2nc3ccccc3s2)c1	64 (≈ 177 µM)	8 (≈ 22.1 µM)	64 (≈ 177 µM)	–
Brc1cccc(CNCCCNc2nc3ccccc3s2)c1	8 (≈ 21.3 µM)	16 (≈ 42.5 µM)	32 (≈ 85 µM)	–
Oc1ccc(CNCCNc2nc3ccccc3s2)cc1	32 (≈ 107 µM)	16 (≈ 53.4 µM)	> 64	–
Oc1ccc(CNCCCNc2nc3ccccc3s2)cc1	32 (≈ 102 µM)	16 (≈ 51 µM)	> 64	–
COc1ccc(CNCCNc2nc3ccccc3s2)cc1	32 (≈ 102 µM)	32 (≈ 102 µM)	> 64	–
COc1ccc(CNCCCNc2nc3ccccc3s2)cc1	64 (≈ 195 µM)	64 (≈ 195 µM)	> 64	–
Clc1ccc(CNCCNc2nc3ccccc3s2)cc1Cl	64 (≈ 182 µM)	32 (≈ 90.8 µM)	> 64	–
Clc1ccc(CNCCCNc2nc3ccccc3s2)cc1Cl	16 (≈ 43.7 µM)	4 (≈ 10.9 µM)	32 (≈ 87.4 µM)	–
Clc1ccc(CNCCNc2nc3ccccc3s2)c(Cl)c1	8 (≈ 22.7 µM)	2 (≈ 5.68 µM)	32 (≈ 90.8 µM)	–
Clc1ccc(CNCCCNc2nc3ccccc3s2)c(Cl)c1	8 (≈ 21.8 µM)	8 (≈ 21.8 µM)	> 64	–
COc1ccc2nc(NCCCNCc3ccc(Cl)c(Cl)c3)sc2c1	4 (≈ 10.1 µM)	4 (≈ 10.1 µM)	> 64	–
Clc1ccc2nc(NCCCNCc3ccc(Cl)c(Cl)c3)sc2c1	2 (≈ 4.99 µM)	4 (≈ 9.98 µM)	32 (≈ 79.8 µM)	–
Clc1ccc2sc(NCCCNCc3ccc(Cl)c(Cl)c3)nc2c1	2 (≈ 4.99 µM)	2 (≈ 4.99 µM)	32 (≈ 79.8 µM)	–
Fc1ccc2nc(NCCCNCc3ccc(Cl)c(Cl)c3)sc2c1	2 (≈ 5.2 µM)	1 (≈ 2.6 µM)	32 (≈ 83.3 µM)	–
Fc1ccc2sc(NCCCNCc3ccc(Cl)c(Cl)c3)nc2c1	2 (≈ 5.2 µM)	1 (≈ 2.6 µM)	32 (≈ 83.3 µM)	–
Fc1cc2nc(NCCCNCc3ccc(Cl)c(Cl)c3)sc2cc1F	1 (≈ 2.49 µM)	0.5 (≈ 1.24 µM)	32 (≈ 79.5 µM)	MIC [4]: 2 µg/mL (≈ 4.97 µM); MIC [5]: > 64 µg/mL; IC50 [6]: > 64 µg/mL; MIC [7]: 1 µg/mL (≈ 2.49 µM); MIC [8]: 1 µg/mL (≈ 2.49 µM); MIC [9]: 1 µg/mL (≈ 2.49 µM); MIC [10]: 2 µg/mL (≈ 4.97 µM); MIC [11]: 4 µg/mL (≈ 9.94 µM); MIC [12]: 4 µg/mL (≈ 9.94 µM); MIC [13]: 0.5 µg/mL (≈ 1.24 µM); cytotoxicity at 48 h, 64 ug/ml [14]: 15%; Activity [15]: 1.4%
CC1(C)S[C@@H]2[C@H](NC(=O)[C@H](N)c3ccccc3)C(=O)N2[C@H]1C(=O)O [AMPICILLIN]	–	–	–	MIC [4]: > 64 µg/mL; MIC [5]: 0.25 µg/mL (≈ 0.715 µM); MIC [7]: 0.125 µg/mL (≈ 0.358 µM); MIC [8]: > 64 µg/mL; MIC [9]: > 64 µg/mL; MIC [10]: 0.25 µg/mL (≈ 0.715 µM); MIC [11]: 0.125 µg/mL (≈ 0.358 µM); MIC [12]: > 64 µg/mL; MIC [13]: 0.0625 µg/mL (≈ 0.179 µM)
CO/N=C(\C(=O)N[C@@H]1C(=O)N2C(C(=O)O)=C(COC(C)=O)CS[C@H]12)c1csc(N)n1 [CEFOTAXIME]	–	–	–	MIC [4]: > 64 µg/mL; MIC [5]: 0.25 µg/mL (≈ 0.549 µM); MIC [7]: 1 µg/mL (≈ 2.2 µM); MIC [8]: > 64 µg/mL; MIC [9]: > 64 µg/mL; MIC [10]: 1 µg/mL (≈ 2.2 µM); MIC [11]: 1 µg/mL (≈ 2.2 µM); MIC [12]: 64 µg/mL (≈ 141 µM); MIC [13]: 1 µg/mL (≈ 2.2 µM)
